In ChEMBL document CHEMBL1128670, “Hypoxia-selective antitumor agents. 11. Chlorambucil N-oxide: a reappraisal of its synthesis, stability, and selective toxicity for hypoxic cells” (J Med Chem, 1995):

Key:
CHO-AA8 [1] = experiment: Growth inhibition activity was measured in repair proficient AA8 cells under aerobic conditions (4 hours drug exposure); assay type: functional, cell-based; conditions: Cricetulus griseus, CHO-AA8, 4 h
CHO-AA8 [2] = experiment: Activity to reduce the surviving fraction to 10% (CT10) was used as an inverse measure of cytotoxic potency in aerobic conditions; assay type: functional, Cricetulus griseus
In short: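 Clonogenic survival assay in magnetically stirred 10 mL suspensions of late-log AA8 cells (10⁶/mL) under continuous gassing with 5% CO₂ in air. Samples were removed periodically during drug exposure. CT₁₀ is the concentration × time giving 10% surviving fraction, used as an inverse measure of cytotoxicity.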

UV4 = experiment: Growth inhibition activity was measured in repair deficient UV4 cells under aerobic conditions (4 hours drug exposure); assay type: functional, cell-based; conditions: Cricetulus griseus, UV4, 4 h
[3] = Ratio of activities reducing surviving fraction to 10% (T10) under aerobic vs hypoxic conditions; assay type: functional
In short: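 Late-log AA8 cells (10⁶/mL) in stirred 10 mL suspensions were gassed continuously with 5% CO₂ in air or in N₂, with periodic sampling for clonogenic survival. The time to 10% survival (T₁₀) was found under each gas at the same drug concentration. The value is the mean of air/N₂ T₁₀ ratios; errors are ranges (two determinations) or standard errors.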

SMILES | IC50 (CHO-AA8 [1]) [µM] | CT10 (CHO-AA8 [2]) [µM·h] | IC50 (UV4) [µM] | Ratio [3]
O=C(O)CCCc1ccc(NCCCl)cc1 | > 250 | 2080 | 90 | 1.26
O=C(O)CCCc1ccc(N(CCCl)CCCl)cc1 [CHLORAMBUCIL] | 38 | 85.2 | 1.2 | 1.28
O=C(O)CCCc1ccc(N(CCCl)OCCCl)cc1 | 456 | >2400 | 176 | –
